# Screens as filed in PubChem.
# Most compounds without a hit are left out; they make up all but 2.1% or so of the library.
# STK33 inh = inhibitors of purified STK33 kinase, primary screen, biochemical, ADP-Glo luminescence, homogeneous, cell-free | MBP phosphorylation | Serine/threonine-protein kinase 33 (Homo sapiens), Q9BYT3 | inhibition, % at 10 µM | hit rate 0.073% among 320,000;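 active means inhibition at or above 25%, using the most active replicate where run in duplicate; inactive means inhibition below 25%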
# MEKK3 PB1 HTS = modulators of MEKK3-MEK5 PB1 binding, primary screen, biochemical, wildtype MEKK3, multiplex bead flow cytometry, Alexa488-MEK5 | hit rate 1.4% among 290,000 | binding response (% of control), % at 10 µM | bead-based flow cytometry, Alexa488-MEK5 binding to MEKK3; actives lie on both sides; 0 = blocked by unlabeled MEK5, 100 = vehicle;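 active means binding response more than 3 SD above or below the average of its plate-row segment, actives on both sides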;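 further: Alexa488 bead fluorescence after subtracting the streptavidin-only scavenger bead signal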
# Target sequence (Q99759 whole entry, looked up): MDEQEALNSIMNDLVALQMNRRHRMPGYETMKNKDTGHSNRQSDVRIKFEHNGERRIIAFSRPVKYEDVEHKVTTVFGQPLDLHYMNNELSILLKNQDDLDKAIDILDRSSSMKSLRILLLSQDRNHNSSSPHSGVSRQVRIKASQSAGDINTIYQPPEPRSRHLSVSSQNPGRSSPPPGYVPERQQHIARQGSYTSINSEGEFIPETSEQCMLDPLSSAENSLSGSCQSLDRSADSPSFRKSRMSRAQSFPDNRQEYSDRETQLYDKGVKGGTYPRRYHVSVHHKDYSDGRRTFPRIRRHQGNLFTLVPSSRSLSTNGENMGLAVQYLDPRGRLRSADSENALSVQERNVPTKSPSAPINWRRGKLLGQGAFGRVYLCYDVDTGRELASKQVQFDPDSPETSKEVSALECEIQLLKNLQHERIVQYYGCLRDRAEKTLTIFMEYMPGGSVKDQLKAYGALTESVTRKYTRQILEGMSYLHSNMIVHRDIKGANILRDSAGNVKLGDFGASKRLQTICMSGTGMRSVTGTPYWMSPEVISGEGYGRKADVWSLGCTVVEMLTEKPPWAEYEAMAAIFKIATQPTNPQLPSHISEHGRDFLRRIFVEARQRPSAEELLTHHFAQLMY
# GSK3beta inhib = human GSK3beta kinase inhibitors, primary screen, biochemical, cell-free homogeneous, HTS. hit rate 0.038% among 300,000. activity score (negative = inhibition), % at 10 µM. GST-GSK3beta kinase, ADP-Glo luminescence, 60 min; stronger effect = lower value. AID 2097, 2009;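 active means more than half of replicate wells score below -50%, meaning over 50% inhibition versus plate controls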;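 further: 0% = median DMSO wells and -100% = median GW8510 positive control wells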
#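 Test system – GST-tagged human GSK3beta kinase, cell-free · Incubation – 60 min enzyme reaction, room temperature · Signal – ADP-Glo luminescence · Also added – peptide substrate and ATP at 25 µM · Controls – DMSO neutral wells and GW8510 at 20 µM as positive · Buffer or medium – Tris/MgCl2 kinase buffer · Measure – Luminescence-derived activity versus plate DMSO and GW8510 wells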
# GSK3A inh = blockers of GSK3A enzyme activity – biochemical, luminescence, cell-free homogeneous, HTS, primary screen | Glycogen synthase kinase-3 alpha (Homo sapiens), P49840 | hit rate 0.1% among 320,000 | inhibition, % at 10 µM | GSK-3 alpha kinase, ADP-Glo luminescence, 60 min | AID 2650, 2010;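 active means more than half of replicates show inhibition above 20%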;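 further: GST-tagged GSK-3 alpha with peptide substrate and 25 µM ATP; 0% = DMSO neutral wells and 100% = GW8510 positive control wells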
# MEKK2 WT-MEK5 = modulators of MEK5 binding to wildtype MEKK2, primary screen, biochemical, multiplex bead flow cytometry, Alexa488-MEK5; Mitogen-activated protein kinase kinase kinase 2 (Homo sapiens), Q9Y2U5; Alexa488-MEK5 binding to MEKK2 WT; actives lie on both sides; binding response (% of control), % at 10 µM; hit rate 1.1% among 290,000; in the data active means binding response below about 67% or above about 130%
# MEKK2 mut-MEK5 = MEK5 binding signal on mutant MEKK2 PB1, primary screen, biochemical, multiplex bead flow cytometry, Alexa488-MEK5; AID 1530, 2009; hit rate 0.35% among 290,000; Alexa488-MEK5 binding to MEKK2 mutant; percent response, % at 10 µM; in the data active means percent response above about 24%, passing the limit was not always enough
# MEKK2wt confirm = modulators of MEK5 binding to wildtype MEKK2, confirmation, biochemical, single concentration, multiplex bead flow cytometry; Alexa488-MEK5 binding to MEKK2 WT; actives lie on both sides; hit rate 2.4% among 5,900; binding response (% of control), % at 10 µM; shares compounds with MEKK3 PB1 HTS; AID 1892, 2009; in the data active means binding response below about 16% or above about 210%; inactive means in between
# MEKK2mut-MEK5 = mutant MEKK2 PB1-MEK5 binding signal retest – biochemical, single concentration, multiplex bead flow cytometry, confirmation; shares compounds with MEKK3 PB1 HTS; Alexa488-MEK5 binding to MEKK2 mutant; percent response, % at 10 µM; hit rate 2% among 5,900; in the data active means percent response mostly above about 71%, no sharp cut-off; inactive means mostly below about 38%;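 further: higher means compound restores mutant binding toward wildtype level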
# MEKK3-MEK5 inh = MEKK3 wild-type PB1 binding to MEK5, inhibitors, confirmation, biochemical, bead multiplex flow cytometry, single concentration, wildtype; shares compounds with MEKK3 PB1 HTS; Alexa488-MEK5 binding to MEKK3; stronger effect = lower value; binding response (% of control), % at 10 µM; hit rate 1.8% among 5,900; AID 1894, 2009;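 active means binding response below 72% of control, or above a set upper limit, though filed actives all read lower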;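 further: 100% = DMSO only wells and 0% = binding blocked by excess unlabeled MEK5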
# * hit, by the source's call; x = no result shown; [ ] = dose if it differs, or a comment.
SMILES,STK33 inh,MEKK3 PB1 HTS,GSK3beta inhib,GSK3A inh,MEKK2 WT-MEK5,MEKK2 mut-MEK5,MEKK2wt confirm,MEKK2mut-MEK5,MEKK3-MEK5 inh
CCN1CCN(Cc2ccc(NC(=O)c3cc(NC(=O)c4nccnc4N)cc(OC)c3)cc2C(F)(F)F)CC1,2,123*,0,24,164*,22,144,21,102
CCOc1cc(C=O)ccc1OS(=O)(=O)c1ccc(NC(C)=O)cc1,4,106,2,3,102,-1,x,x,x
Cc1ccccc1CCN(C(=O)Cn1nnc2ccccc21)C(C(=O)NC(C)(C)C)c1ccsc1 (stereo not given),0,76*[inhibitor],-1,-2,81,-14,100,2,99
N#Cc1ccccc1NCC(=O)N1CCN(S(=O)(=O)c2ccccc2)CC1,0,x,x,-2,x,x,x,x,x
COc1ccccc1CC(=O)NNC(=O)CN(C)S(=O)(=O)c1ccc(Cl)cc1,x,x,2,x,x,x,x,x,x
Cc1ccc2oc(=O)c3cc(C(=O)NCCN4CCc5ccccc5C4)sc3c2c1,0,89,2,x,90,-7,x,x,x
COCCCn1c(SCC(=O)Nc2ccc(C(C)=O)cc2)nc2ccccc2c1=O,0,39*[inhibitor],-1,2,48,-19,105,3,102
CCNCc1cc(Cl)c(OCc2ccccc2)c(OCC)c1,-4,111,-1,2,112,1,x,x,x
COc1ccc(/C=C/c2noc(-c3ccccc3O)n2)cc1,3,131*,1,-2,106,0,94,0,98
COc1ccc(SC[C@H](CC(C)C)N2CCN(C)CCC2=O)cc1,-2,128*,-3,x,146*,2,113,-1,103
C=CCNC(=O)/C=C/c1cccs1,0,135*,-1,0,112,-1,115,17,108
O=[N+]([O-])c1cccc(-n2nnnc2CN2CCCCCC2)c1,0,122*,-3,x,124,5,105,-4,101
O=C(CSc1nnc(NC(=O)c2ccco2)s1)Nc1ccc2c(c1)OCCO2,-1,105,0,-1,106,3,x,x,x
O=C(Cn1cc(C(F)(F)F)cc(Cl)c1=O)NCCc1ccccc1,x,135*,0,x,108,0,103,2,102
COc1ccc(OC)c(N/C(=N/C(=S)Nc2ccccc2)Nc2nc(C)cc(C)n2)c1,-1,48*[inhibitor],-3,-1,54,-49,88,-4,99
COc1ccc(NC(=O)CSc2n[nH]c(=O)n2Cc2ccccc2)cc1Cl,-1,101,4,2,98,-4,x,x,x
C#CCOCCOCCOCCNc1nc(N2CCN(C(=O)[C@H]([C@@H](C)CC)n3cc(CCCN=C(N)N)nn3)CC2)nc(N2CCN(C(=O)[C@H](CCCCN)n3cc(CCCC)nn3)CC2)n1,3,106,-4,8,172*,21,174,31,102
Cc1ccc2c(c1)c1c3n2CCN(C(=O)CN2CCN(C)CC2)C3CCC1 (stereo not given),0,105,-4,-3,126,16,x,x,x
COC(=O)c1c(C)[nH]c(C(=O)OCC(=O)c2ccc(C)s2)c1C,0,x,x,-4,x,x,x,x,x
